ChEMBL document CHEMBL5653613 (Mol Cancer Ther, 2013)
Active and inactive are the calls of the source. The calls are words filed in the database; no cut-off is given here.

How the values were obtained:
[1] = Cmax in athymic mouse xenografted with human GTL-16 cells at 6.25 mg/kg, po qd for 14 days consecutively; format: ADME, organism-based; conditions: in vivo, time 14 day
[2] = tested on: T47D; assay: Disruption of microtubule dynamics in human T47D cells assessed as lack of chromosomal segregation at 5 umol/L incubated for 24 hrs by immunofluorescence staining based analysis; format: functional, cell-based; conditions: dose 5.0 µmol/L
How it was run: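 T-47D cells (1 × 10^6/dish) in RPMI-1640 with 5% FBS were treated with or without 5 µmol/L for 24, 48 and 72 h. Cells were fixed in cold acetone and stained with mouse anti-α-tubulin or anti-γ-tubulin, then an FITC anti-mouse IgG secondary, plus DAPI. Fluorescence microscopy, 200× magnification.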

[3] = tested on: MCF7; assay: Induction of polyploidy in human MCF7 cells assessed as cells with 4N chromosome contents at 5 uM incubated for 48 hrs by PI staining based flow cytometry (reference value: 36); format: functional
[4] = tested on: ZR-75-1; assay: Induction of cell death of human ZR-75-1 cells with RON-/- at 5 umol/L incubated for 72 hrs followed by media replacement without compound measured upto 10 days by microscopic analysis; format: functional, cell-based; conditions: dose 5.0 µmol/L
[5] = tested on: ZR-75-1; assay: Induction of polyploidy in human ZR-75-1 cells assessed as cells with 16N chromosome contents at 5 uM incubated for 72 hrs by PI staining based flow cytometry (reference value: 0); format: functional
[6] = tested on: T47D; assay: Induction of apoptosis in human T47D cells assessed as necrotic cells at 5 umol/L incubated for 3 days by Annexin V/PI staining based flow cytometry (reference value: 0.6 %); format: functional; conditions: dose 5 µmol/L; time 3 day; at 5 µM
[7] = tested on: T47D; assay: Induction of polyploidy in human T47D cells assessed as cells with 4N chromosome contents at 5 uM incubated for 24 hrs by PI staining based flow cytometry (reference value: 35); format: functional
[8] = tested on: MCF7; assay: Induction of polyploidy in human MCF7 cells assessed as cells with 8N chromosome contents at 5 uM incubated for 48 hrs by PI staining based flow cytometry (reference value: 0); format: functional
[9] = (§1) Effect on methotrexate resistance in human T47D cells with compound-induced polyploidy assessed as change in methotrexate-induced cytotoxicity by measuring increase in methotrexate IC50 at 5 umol/L preincubated for 72 hrs followed by compound washout and subsequent methotrexate treatment for 72 hrs by MTS assay; format: functional, cell-based
[10] = tested on: ZR-75-1; assay: Inhibition of clonogenic growth in human ZR-75-1 cells incubated for 10 days by Hema-3 staining based microscopy; format: functional, cell-based; conditions: dose 1-5 µmol/L, time 10.0 day
How it was run: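 Colonies were stained with Hema-3, photographed under a microscope with a CCD camera, counted in duplicate, and expressed as % of control. Results are shown from 1 of 2 experiments.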

[11] = tested on: T47D; assay: Induction of polyploidy in human T47D cells with RON-/- at 5 umol/L incubated for 72 hrs by microscopic analysis; format: functional, cell-based; conditions: dose 5.0 µmol/L
How it was run: (§2)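 Cells (2 106 per 60-mm dish) transiently transfected for 48 hours with 1 nmol/L scrambled or RON-specific siRNA, with knockdown confirmed by anti-RON Western blot. […] Polyploidy monitored and photographed by microscopy, with untransfected and scrambled-siRNA cells as comparators.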

[12] = tested on: T47D; assay: Induction of polyploidy in human T47D cells assessed as cells with 16N chromosome contents at 5 uM incubated for 24 hrs by PI staining based flow cytometry (reference value: 0); format: functional
[13] = tested on: ZR-75-1; assay: Induction of polyploidy in human ZR-75-1 cells with RON-/- at 5 umol/L incubated for 72 hrs followed by media replacement without compound measured upto 10 days by microscopic analysis; format: functional, cell-based; conditions: dose 5.0 µmol/L
[14] = tested on: T47D; assay: Induction of polyploidy in human T47D cells assessed as cells with 8N chromosome contents at 5 uM incubated for 24 hrs by PI staining based flow cytometry (reference value: 0); format: functional
[15] = as §1, with “bleomycin” for “methotrexate”, “ZR-75-1” for “T47D”, “bleomycin-induced” for “methotrexate-induced”; format: functional, cell-based
[16] = tested on: MCF7; assay: Induction of polyploidy in human MCF7 cells assessed as cells with 4N chromosome contents at 5 uM incubated for 72 hrs by PI staining based flow cytometry (reference value: 36); format: functional
[17] = tested on: ZR-75-1; assay: Induction of polyploidy in human ZR-75-1 cells at 10 umol/L incubated for 72 hrs by microscopic analysis relative to control; format: functional; conditions: dose 10 µmol/L, at 10 µM
How it was run: (§3)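 Cells stained with Hema-3 and photographed under a light microscope with CCD camera. Polyploid cells scored as percent of the population.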

[18] = tested on: ZR-75-1; assay: Induction of polyploidy in human ZR-75-1 cells assessed as cells with 8N chromosome contents at 5 uM incubated for 48 hrs by PI staining based flow cytometry (reference value: 0); format: functional
[19] = Effect on doxorubicin resistance in human ZR-75-1 cells with compound-induced polyploidy assessed as change in doxorubicin-induced cytotoxicity by measuring increase in DOX IC50 at 5 umol/L preincubated for 72 hrs followed by compound washout and subsequent doxorubicin treatment for 72 hrs by MTS assay; format: functional, cell-based
[20] = tested on: ZR-75-1; assay: Induction of polyploidy in human ZR-75-1 cells assessed as cells with 16N chromosome contents at 5 uM incubated for 48 hrs by PI staining based flow cytometry (reference value: 0); format: functional
[21] = tested on: MCF7; assay: Induction of polyploidy in human MCF7 cells assessed as cells with 2N chromosome contents at 5 uM incubated for 72 hrs by PI staining based flow cytometry (reference value: 52); format: functional
[22] = tested on: T47D; assay: Induction of apoptosis in human T47D cells assessed as cell death at 5 uM; format: functional, cell-based; conditions: TDE = time-dependent effect
[23] = tested on: ZR-75-1; assay: Induction of apoptosis in human ZR-75-1 cells assessed as necrotic cells at 5 umol/L incubated for 3 days by Annexin V/PI staining based flow cytometry (reference value: 0.7 %); format: functional; conditions: dose 5 µmol/L; time 3 day; at 5 µM
[24] = tested on: T47D; assay: Induction of cell cycle arrest at metaphase in human T47D cells assessed as disorganization of multipolar mitotic spindles at 5 umol/L preincubated for 24 hrs followed by extensive compound washout and subsequent culturing in compound-free media measured upto 120 mins by immunofluorescence staining based analysis; format: functional; conditions: dose 5.0 µmol/L
How it was run: (§4)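 T-47D cells were treated at 37°C with 5 µmol/L for 24 h, washed extensively, then cultured in DMEM with 10% FBS for 30, 60 and 120 min. α- and γ-tubulin were detected by immunofluorescence with DAPI, imaged at 400×. The control was a 24 h preincubation with 5 µmol/L RO-3306. One of 2 experiments.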

[25] = tested on: MCF7; assay: Induction of polyploidy in human MCF7 cells assessed as cells with 8N chromosome contents at 5 uM incubated for 24 hrs by PI staining based flow cytometry (reference value: 0); format: functional
[26] = tested on: T47D; assay: Induction of cell cycle arrest at telophase in human T47D cells at 5 umol/L preincubated for 24 hrs followed by extensive compound washout and subsequent culturing in compound-free media measured upto 120 mins by immunofluorescence staining based analysis; format: functional; conditions: dose 5.0 µmol/L; how it was run: as §4
[27] = tested on: ZR-75-1; assay: Induction of polyploidy in human ZR-75-1 cells assessed as cells with 4N chromosome contents at 5 uM incubated for 72 hrs by PI staining based flow cytometry (reference value: 35); format: functional
[28] = tested on: T47D; assay: Induction of polyploidy in human T47D cells with RON-/- at 5 umol/L incubated for 72 hrs by microscopic analysis (reference value: 83.5 %); format: functional; conditions: dose 5 µmol/L, at 5 µM; how it was run: as §2
[29] = tested on: MCF7; assay: Induction of polyploidy in human MCF7 cells assessed as cells with 16N chromosome contents at 5 uM incubated for 24 hrs by PI staining based flow cytometry (reference value: 0); format: functional
[30] = tested on: T47D; assay: Induction of polyploidy in human T47D cells with RON-/- at 5 umol/L incubated for 72 hrs followed by media replacement without compound measured upto 10 days by microscopic analysis; format: functional, cell-based; conditions: dose 5.0 µmol/L
[31] = tested on: MCF7; assay: Induction of polyploidy in human MCF7 cells at 5 uM incubated for 72 hrs by microscopic analysis; format: functional, cell-based; how it was run: as §3

CCOc1ccn(-c2ccc(F)cc2)c(=O)c1C(=O)Nc1ccc(Oc2ccnc(N)c2Cl)c(F)c1 [BMS-777607]
Cmax [1]: 4.5 µM | Activity [2]: Active | Activity [3]: 38 | Activity [4]: inactive | Activity [5]: 32 | Activity [6]: 2.4% | Activity [7]: 20 | Activity [8]: 25.5 | IC50 [9]: 585 nM | inhibition [10]: Dose-Dependent Effect | Activity [11]: Active | Activity [12]: 10 | Activity [13]: Active | Activity [14]: 26 | IC50 [15]: 2260 nM | Activity [16]: 41 | Activity [17]: 88% | Activity [18]: 20 | IC50 [19]: 1180 nM | Activity [20]: 32 | Activity [21]: 12 | Activity [22]: Tde | Activity [23]: 1.8% | Activity [24]: Active | Activity [25]: 14 | Activity [26]: Active | Activity [27]: 12 | Activity [28]: 79.4% | Activity [29]: 0 | Activity [30]: Active | Activity [31]: Active
